Measurements as given in ChEMBL document CHEMBL1140153, “Structure-activity relationships of truncated D- and l-4'-thioadenosine derivatives as species-independent A3 adenosine receptor antagonists” (J Med Chem, 2008).
Active and inactive are the calls of the source. The calls are words filed in the database; no cut-off is given here.

What was measured:
[1] = target: T1, Adenosine receptor A1 (Homo sapiens, UniProt P30542); assay: Displacement of [3H]CCPA from human adenosine A1 receptor expressed in CHO cells; format: cell-based
T1 sequence (P30542 whole entry): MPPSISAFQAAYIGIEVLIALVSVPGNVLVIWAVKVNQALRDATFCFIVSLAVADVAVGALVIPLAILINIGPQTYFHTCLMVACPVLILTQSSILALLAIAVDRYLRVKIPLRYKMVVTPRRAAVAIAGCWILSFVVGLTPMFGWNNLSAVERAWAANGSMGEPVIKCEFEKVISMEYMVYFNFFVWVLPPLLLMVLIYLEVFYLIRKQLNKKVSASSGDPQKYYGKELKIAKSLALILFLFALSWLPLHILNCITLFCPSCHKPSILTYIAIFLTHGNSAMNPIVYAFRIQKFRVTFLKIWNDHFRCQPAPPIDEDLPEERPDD

[2] = target: T2, Adenosine receptor A3 (Homo sapiens) (UniProt P0DMS8); assay: Antagonist activity at human adenosine A3 receptor expressed in CHO cells assessed as inhibition of forskolin-stimulated cAMP production at 10 uM relative to (2S,3S,4R,5R)-5-(6-(3-iodobenzylamino)-9H-purin-9-yl)-3,4-dihydroxy-N-methyl-tetrahydrothiophene-2-carboxamide; format: functional, cell-based; design: scale not given: the % may be the effect or the level left
T2 sequence (whole entry): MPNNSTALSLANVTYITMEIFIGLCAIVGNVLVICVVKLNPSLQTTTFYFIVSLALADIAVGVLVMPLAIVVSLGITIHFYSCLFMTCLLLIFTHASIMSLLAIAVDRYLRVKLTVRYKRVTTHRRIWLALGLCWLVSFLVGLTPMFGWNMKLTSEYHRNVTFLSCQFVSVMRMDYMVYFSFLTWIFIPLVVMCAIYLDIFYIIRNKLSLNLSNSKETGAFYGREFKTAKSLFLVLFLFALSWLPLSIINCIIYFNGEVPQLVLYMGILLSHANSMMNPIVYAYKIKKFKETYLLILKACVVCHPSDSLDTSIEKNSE
Method in brief: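 CHO cells stably expressing human A3 AR; forskolin-stimulated cAMP production measured with test compound at 10 μM; response given as mean percentage of a full A3 agonist's effect, n = 1–3.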

[3] = target: T3, Adenosine receptor A3 (Homo sapiens, UniProt P0DMS8); assay: Displacement of [125I]I-AB-MECA from human adenosine A3 receptor expressed in CHO cells; format: cell-based
T3 sequence (P0DMS8 whole entry): T2 sequence (whole entry)

[4] = target: T4, Adenosine receptor A3 (Rattus norvegicus, UniProt P28647); assay: Displacement of [125I]I-AB-MECA from rat adenosine A3 receptor expressed in CHO cells; format: cell-based
T4 sequence (P28647 whole entry): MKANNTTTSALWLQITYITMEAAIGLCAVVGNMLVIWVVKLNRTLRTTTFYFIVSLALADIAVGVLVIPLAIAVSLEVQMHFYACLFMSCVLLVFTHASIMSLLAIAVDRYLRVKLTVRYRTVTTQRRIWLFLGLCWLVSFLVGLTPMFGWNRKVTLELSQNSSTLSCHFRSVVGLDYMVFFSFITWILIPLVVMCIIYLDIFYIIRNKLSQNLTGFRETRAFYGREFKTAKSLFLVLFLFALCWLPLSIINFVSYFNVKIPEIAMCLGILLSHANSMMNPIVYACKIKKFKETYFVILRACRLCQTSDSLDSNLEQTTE

[5] = target: Adenosine receptor A2a (Homo sapiens) (UniProt P29274); assay: Displacement of [3H]CGS-21680 from human adenosine A2A receptor expressed in HEK293 cells at 10 uM; format: cell-based
Method in brief: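 Human A2A AR HEK-293 membranes (20 μg/tube) with [3H]CGS21680 in 50 mM Tris-HCl pH 7.4 with 10 mM MgCl2, 60 min at 25 °C; nonspecific binding with 10 μM NECA; GF/B filtration.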

[6] = target: T5, Adenosine receptor A1 (Homo sapiens) (UniProt P30542); assay: Displacement of [3H]CCPA from human adenosine A1 receptor expressed in CHO cells at 10 uM; format: cell-based
T5 sequence (whole entry): T1 sequence (P30542 whole entry)
Method in brief: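 Human A1 AR CHO membranes (40 μg/tube) were incubated with 1 nM [3H]CCPA in 50 mM Tris-HCl pH 7.4 with 10 mM MgCl2 for 60 min at 25 °C; 10 μM NECA defined nonspecific binding; GF/B filtration.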

[7] = target: T2, Adenosine receptor A3 (Homo sapiens); assay: Displacement of [125I]I-AB-MECA from human adenosine A3 receptor expressed in CHO cells at 10 uM; format: cell-based
Method in brief: (§1)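 Membranes (20 μg protein) from CHO cells stably expressing human or rat A3 AR were incubated with 0.5 nM [125I]I-AB-MECA and increasing ligand concentrations in 50 mM Tris-HCl pH 7.4 with 10 mM MgCl2 for 60 min at 25 °C. Nonspecific binding was set with 10 μM NECA. Filtration through GF/B, washed ×3 with ice-cold buffer, γ-counting.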

[8] = target: T6, Adenosine receptor A2b (Homo sapiens) (UniProt P29275); assay: Agonist activity at human adenosine A2B receptor by cAMP assay; format: functional
T6 sequence (whole entry): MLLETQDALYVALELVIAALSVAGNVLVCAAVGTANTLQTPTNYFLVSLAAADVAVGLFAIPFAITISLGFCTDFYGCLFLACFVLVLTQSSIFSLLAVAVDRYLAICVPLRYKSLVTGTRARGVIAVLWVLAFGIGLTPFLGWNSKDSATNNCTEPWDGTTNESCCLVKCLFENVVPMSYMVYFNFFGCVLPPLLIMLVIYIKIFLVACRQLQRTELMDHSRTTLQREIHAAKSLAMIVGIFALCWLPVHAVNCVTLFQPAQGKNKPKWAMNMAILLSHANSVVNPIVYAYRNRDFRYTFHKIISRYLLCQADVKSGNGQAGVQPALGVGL

[9] = target: T6, Adenosine receptor A2b (Homo sapiens); assay: Antagonist activity at human adenosine A2B receptor by cAMP assay; format: functional
[10] = target: T7, Adenosine receptor A3 (Rattus norvegicus) (UniProt P28647); assay: Displacement of [125I]I-AB-MECA from rat adenosine A3 receptor expressed in CHO cells at 10 uM; format: cell-based; method in brief: as §1
T7 sequence (whole entry): T4 sequence (P28647 whole entry)

Adenosine receptor A2a (Homo sapiens), sequence (P29274 whole entry): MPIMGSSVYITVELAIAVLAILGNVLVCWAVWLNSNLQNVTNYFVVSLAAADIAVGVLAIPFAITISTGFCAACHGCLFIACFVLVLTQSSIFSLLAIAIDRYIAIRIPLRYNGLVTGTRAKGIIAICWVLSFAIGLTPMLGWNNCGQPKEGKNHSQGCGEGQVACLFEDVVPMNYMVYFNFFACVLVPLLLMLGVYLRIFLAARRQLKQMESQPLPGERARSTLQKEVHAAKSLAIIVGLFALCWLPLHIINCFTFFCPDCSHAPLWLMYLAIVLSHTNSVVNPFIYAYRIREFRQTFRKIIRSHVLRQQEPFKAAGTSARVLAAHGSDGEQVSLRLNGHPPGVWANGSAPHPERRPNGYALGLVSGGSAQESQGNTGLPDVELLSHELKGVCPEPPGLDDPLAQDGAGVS

Structure (SMILES) | Activity [2] | Ki [4] | also measured
CNC(=O)[C@H]1S[C@@H](n2cnc3c(NCc4cccc(I)c4)ncnc32)[C@H](O)[C@@H]1O | Active | 0.00186 µM | Ki [1]: 0.0173 µM; Ki [3]: 0.00025 µM
O[C@@H]1[C@H](O)CS[C@H]1n1cnc2c(NCc3cccc(Cl)c3)nc(Cl)nc21 | < 10% |  | 
O[C@@H]1[C@H](O)CS[C@H]1n1cnc2c(NCc3cccc(Cl)c3)ncnc21 | < 10% | 0.017 µM | 
CNc1nc(Cl)nc2c1ncn2[C@@H]1SC[C@@H](O)[C@H]1O | < 10% |  | 
CNc1ncnc2c1ncn2[C@@H]1SC[C@@H](O)[C@H]1O | < 10% |  | Ki [1]: 1.07 µM; inhibition [5]: 22%; Ki [3]: 0.0048 µM; inhibition [10]: 28%
O[C@@H]1[C@H](O)CS[C@H]1n1cnc2c(NCc3cccc(Br)c3)ncnc21 | < 10% | 0.0063 µM | 
O[C@@H]1[C@H](O)CS[C@H]1n1cnc2c(NCc3cccc(F)c3)ncnc21 | < 10% | 0.098 µM | 
O[C@@H]1[C@H](O)CS[C@H]1n1cnc2c(NCc3cccc(I)c3)ncnc21 | < 10% |  | 

Now from value to molecule, other results behind:

Activity [2] | Ki [4] | Structure (SMILES) | also measured
< 10% |  | O[C@H]1[C@@H](O)CS[C@@H]1n1cnc2c(NCc3cccc(I)c3)nc(Cl)nc21 | inhibition [5]: -0.95%; inhibition [6]: -8%; inhibition [7]: 18.4%
< 10% |  | O[C@@H]1[C@H](O)CS[C@H]1n1cnc2c(NCc3cccc(F)c3)nc(Cl)nc21 | 
< 10% |  | O[C@@H]1[C@H](O)CS[C@H]1n1cnc2c(NCc3cccc(I)c3)nc(Cl)nc21 | Activity [8]: inactive; Activity [9]: inactive
< 10% |  | O[C@@H]1[C@H](O)CS[C@H]1n1cnc2c(NCc3cccc(Br)c3)nc(Cl)nc21 | 
< 10% |  | O[C@H]1[C@@H](O)CS[C@@H]1n1cnc2c(NCc3cccc(Br)c3)nc(Cl)nc21 | inhibition [5]: 45.7%; inhibition [6]: 6.1%; inhibition [7]: 12.6%
